# Columns and labels:
# [1] = tested on: DNA-binding domain of RPA; conditions: in vitro; cited from earlier work
# RPA70N [2] = target: T1, RPA70N (Homo sapiens, UniProt P27694); test: Fluorescence polarization anisotropy; assay type: binding; conditions: for ligand efficiency: from FPA Kd
# In short: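 Displacement of a FITC-labelled ATRIP-derived peptide from RPA70N was read as fluorescence polarization anisotropy. Compounds were titrated to give dose-dependent anisotropy changes, from which IC50 was determined. Kd was calculated from IC50 with the Cheng–Prusoff equation and reported as the average of n = 2.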
# RPA70N [3] = target: T1, RPA70N; test: NMR; assay type: binding; conditions: initial fragment hits
# RPA70N-p53 = conditions: cited from earlier work
# RPA70N-Rad9 = conditions: cited from earlier work
# [4] = target: full length heterotrimeric RPA (Homo sapiens, UniProt P27694); test: Electrophoresis mobility shift assay; assay type: binding; conditions: EMSA, concentrations up to 100 μM
smiles,measurement,setting,value
"CCOc1ccc2cc(C3CN(C(=O)CCC(=O)O)N=C3c3ccc(Br)cc3)c(Cl)nc2c1 (centres unmarked) [Compound 1, reference compound]",disruption of RPA interaction with DNA,[1],disrupts its interaction with DNA
same,inhibition of the RPA70N-ATRIP interaction,RPA70N [2]; FPA assay,did not inhibit
O=C(O)c1sc2cc(Cl)ccc2c1Cl [Compound 3],ligand efficiency (LE),RPA70N [3],0.32
O=C(O)c1sc2cc(-n3c(S)nnc3-c3cccc(Oc4ccccc4)c3)ccc2c1Cl [Compound 14d],ligand efficiency,RPA70N [2],0.18
Clc1ccc(-c2nnn[nH]2)cc1 [Compound 4],ligand efficiency (LE),RPA70N [3],0.32
"CC(C)C1=C[C@]23CC[C@@H]4[C@](C)(CCC[C@@]4(C)C(=O)O)[C@H]2C[C@@H]1[C@@H](C(=O)O)[C@@H]3C(=O)O [Compound 2, fumaropimaric acid]",disruption of RPA70N-p53 interaction,RPA70N-p53,disrupt both RPA70N-Rad9 and RPA70N-p53 interactions
same,disruption of RPA70N-Rad9 interaction,RPA70N-Rad9,disrupt both RPA70N-Rad9 and RPA70N-p53 interactions
O=C(O)c1sc2cc(-n3c(S)nnc3-c3ccc(Cl)c(Cl)c3)ccc2c1Cl [Compound 14q],disruption of RPA-ssDNA interactions,[4],Neither 14q nor 14n showed evidence of disrupting RPA-ssDNA interactions
O=C(O)c1sc2cc(-n3c(S)nnc3-c3ccc(Br)c(Cl)c3)ccc2c1Cl [Compound 14n],disruption of RPA-ssDNA interactions,[4],Neither 14q nor 14n showed evidence of disrupting RPA-ssDNA interactions
O=C(O)c1cc2ccc(-n3c(S)nnc3-c3cccc(Oc4ccccc4)c3)cc2s1 [Compound 13e],ligand efficiency,RPA70N [2],0.17
O=C(O)c1sc2cc(-n3c(S)nnc3-c3ccccc3)ccc2c1Cl [Compound 5],ligand efficiency,RPA70N [2],0.22

# — PMC3728914 (ACS medicinal chemistry letters, 2013)
